Data from ChEMBL document CHEMBL3865847, “The synthesis and biological evaluation of alkyl and benzyl naphthyridinium analogs of eupolauridine as potential antimicrobial and cytotoxic agents” (Bioorg Med Chem, 2016).
Converted amounts (≈) assume the structure as drawn.

Key:
DNA topoisomerase 1 = molecular target: T1, DNA topoisomerase 1 (Homo sapiens, UniProt P11387); test: Inhibition of human DNA topoisomerase 1 using pHOT1 as substrate after 30 mins by agarose gel electrophoresis
T1 sequence (P11387 whole entry): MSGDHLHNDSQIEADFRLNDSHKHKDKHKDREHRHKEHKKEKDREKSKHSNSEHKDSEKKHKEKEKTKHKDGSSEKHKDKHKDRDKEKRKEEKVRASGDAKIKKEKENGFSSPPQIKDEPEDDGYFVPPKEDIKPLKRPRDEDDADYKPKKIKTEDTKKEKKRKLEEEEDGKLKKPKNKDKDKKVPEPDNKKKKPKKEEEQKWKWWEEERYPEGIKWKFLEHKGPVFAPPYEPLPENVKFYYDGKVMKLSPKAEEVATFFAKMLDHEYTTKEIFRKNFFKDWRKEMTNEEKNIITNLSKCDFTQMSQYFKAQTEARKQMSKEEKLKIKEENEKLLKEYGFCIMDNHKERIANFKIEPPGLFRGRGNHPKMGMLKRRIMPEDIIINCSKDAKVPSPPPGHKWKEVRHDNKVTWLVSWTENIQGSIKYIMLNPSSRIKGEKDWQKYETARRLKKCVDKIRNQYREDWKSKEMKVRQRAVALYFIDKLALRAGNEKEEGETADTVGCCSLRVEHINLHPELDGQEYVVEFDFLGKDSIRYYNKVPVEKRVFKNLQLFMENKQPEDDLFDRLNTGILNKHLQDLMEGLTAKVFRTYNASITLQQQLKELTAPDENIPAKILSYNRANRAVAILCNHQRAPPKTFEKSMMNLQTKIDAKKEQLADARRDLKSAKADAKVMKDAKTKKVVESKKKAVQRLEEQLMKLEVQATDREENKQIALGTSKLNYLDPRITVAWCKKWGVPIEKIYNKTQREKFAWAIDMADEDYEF
Outline: (§1)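 Relaxation of supercoiled to relaxed DNA by TopoI measured with a commercial TopoI drug kit following kit protocol. IC50 calculated from dose-response curves of % inhibition versus concentration.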

[1] = Cytotoxicity against human SK-MEL cells assessed as cell growth inhibition after 48 hrs by neutral red dye based assay; type: functional
Outline: (§2)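 Cells kept in RPMI-1640 with 10% bovine serum and 60 µg/mL amikacin, 37 °C, 5% CO2. Seeded at 25,000 cells/well, left 24 h to adhere. Samples diluted in RPMI added, highest final concentration 10 µg/mL. Growth measured by neutral red uptake after 48 h exposure.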

Pseudomonas aeruginosa = test: Antimicrobial activity against Pseudomonas aeruginosa ATCC 15442; type: functional
Outline: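 Pseudomonas grown 24 h in trypticase soy broth, diluted 1:50. Combined with diluted samples in 96-well plates, top final concentration 50 µg/mL (≤2.5% DMSO), 37 °C incubation. Growth read at 630 nm. MIC is the lowest tested concentration inhibiting 80% of growth versus controls; IC50 from concentration versus % growth graphs.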

[2] = Cytotoxicity against human BT549 cells assessed as cell growth inhibition after 48 hrs by neutral red dye based assay; type: functional; details: BT-549, 48 h; outline: as §2
Candida albicans = test: Antimicrobial activity against Candida albicans B311; type: functional
Outline: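 Cultured in Sabouraud dextrose broth 24 h, counted by hemocytometer, diluted to 10,000 CFU/mL. Added to serially diluted samples in 96-well plates, top final concentration 50 µg/mL (≤2.5% DMSO), incubated 37 °C. Growth by A630. MIC is the lowest concentration giving 80% inhibition against controls; IC50 from concentration versus % growth plots.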

Staphylococcus aureus [3] = test: Antimicrobial activity against methicillin-resistant Staphylococcus aureus; type: functional
Outline: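 MRSA precultured 24 h, diluted 1:50 in broth, added to serially diluted samples in 96-well plates (highest final DMSO 2.5%), incubated at 37 °C. Growth measured as absorbance at 630 nm versus controls. MIC is the lowest concentration giving 80% inhibition; IC50 (50% inhibition) is read from concentration versus % growth plots.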

Cryptococcus neoformans = test: Antimicrobial activity against Cryptococcus neoformans ATCC 52657; type: functional
Outline: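 Grown in mycophil broth 72 h, hemocytometer-counted, diluted to 200,000 CFU/mL. Exposed to diluted samples in 96-well plates, maximum final 50 µg/mL (DMSO up to 2.5%), incubated 30 °C. A630 readout. MIC is the lowest concentration inhibiting 80% of growth versus controls; IC50 read from concentration versus % growth graphs.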

[4] = Selectivity index, ratio of IC50 for human DNA topoisomerase 1 to IC50 for Candida albicans DNA topoisomerase 1
[5] = test system: Mycobacterium intracellulare; test: Antimicrobial activity against Mycobacterium intracellulare ATCC 23068; type: functional
Outline: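 Mycobacterium grown 72 h in Middlebrook medium with OADC supplement, diluted 1:30 in broth. Incubated at 37 °C with diluted samples in 96-well plates, highest final 50 µg/mL, DMSO at most 2.5%. Absorbance at 630 nm. MIC = lowest concentration with 80% growth inhibition relative to controls; IC50 from concentration versus % growth plots.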

[6] = Cytotoxicity against African green monkey Vero cells assessed as cell growth inhibition at 10 ug/ml after 48 hrs by neutral red dye based assay; type: toxicity; details: chlorocebus sabaeus; outline: as §2
[7] = Inhibition of Candida albicans DNA topoisomerase 1 using pHOT1 as substrate after 30 mins by agarose gel electrophoresis; outline: as §1
[8] = Cytotoxicity against human SKOV3 cells assessed as cell growth inhibition after 48 hrs by neutral red dye based assay; type: functional; details: SK-OV-3, 48 h; outline: as §2
[9] = Cytotoxicity against human KB cells assessed as cell growth inhibition after 48 hrs by neutral red dye based assay; type: functional; outline: as §2
Staphylococcus aureus [10] = test: Antimicrobial activity against Staphylococcus aureus ATCC 6538; type: functional
Outline: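 Staphylococcus aureus grown 24 h in Eugon broth, diluted 1:50 in broth, added to serially diluted samples in 96-well plates (highest final DMSO 2.5%), incubated at 37 °C. Growth measured at 630 nm versus controls. MIC is the lowest concentration inhibiting 80% of growth; IC50 (50% inhibition) comes from concentration versus % growth plots.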

Plasmodium falciparum = test: Antimalarial activity against Plasmodium falciparum D6 infected in RBC after 48 hrs by lactate dehydrogenase assay; type: functional; details: D6, 48 h
Outline: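 Parasites grown in A+ human erythrocytes in RPMI 1640 with 10% A+ human serum, 25 mM HEPES, 27 mM bicarbonate, 60 µg/mL amikacin, 37 °C under 90% N2/5% O2/5% CO2. Infected cells exposed 48 h in microtiter wells, highest concentration 4.8 µg/mL. Growth read by Malstat reagent (parasite LDH) with nitro blue tetrazolium reduction, absorbance 630 nm.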

[11] = Cytotoxicity against African green monkey Vero cells assessed as cell growth inhibition after 48 hrs by neutral red dye based assay; type: toxicity, Chlorocebus sabaeus; outline: as §2

C[n+]1c2c3c(nc(-c4ccccc4)cc3c3ccccc31)-c1ccccc1-2.[I-]
IC50 (DNA topoisomerase 1): 1.01 µM
IC50 [1]: 3.5 µg/mL
IC50 (Pseudomonas aeruginosa): 4 µg/mL
IC50 [2]: 7.5 µg/mL
IC50 (Candida albicans): 0.2 µg/mL
MIC80 (Candida albicans): 0.39 µg/mL
IC50 (Staphylococcus aureus [3]): 5 µg/mL
IC50 (Cryptococcus neoformans): 0.23 µg/mL
MIC80 (Cryptococcus neoformans): 0.78 µg/mL
Ratio IC50 [4]: 0.79
MIC80 [5]: 50 µg/mL
Activity [6]: Non-Toxic
IC50 [7]: 0.375 µg/mL
IC50 [8]: 4.5 µg/mL
IC50 [9]: > 10 µg/mL
IC50 (Staphylococcus aureus [10]): 4.5 µg/mL

C[n+]1ccc2c3c(nc4ccccc42)-c2ccccc2-c31.[I-]
IC50 (DNA topoisomerase 1): 4.54 µM
IC50 [2]: 7 µg/mL
IC50 (Candida albicans): 23.3 µg/mL
MIC80 (Candida albicans): 25 µg/mL
IC50 (Plasmodium falciparum): 0.033 µg/mL
IC50 (Staphylococcus aureus [3]): 20 µg/mL
IC50 (Cryptococcus neoformans): 2 µg/mL
MIC80 (Cryptococcus neoformans): 6.25 µg/mL
Activity [6]: Non-Toxic
IC50 [7]: 1.5 µg/mL
IC50 [8]: 1.3 µg/mL
IC50 [9]: 6.5 µg/mL

C[n+]1ccc2cc(-c3ccccc3)nc3c2c1-c1ccccc1-3.[I-]
IC50 (DNA topoisomerase 1): 28.4 µM
IC50 [1]: 9 µg/mL
IC50 (Pseudomonas aeruginosa): 25 µg/mL
IC50 [2]: 6.2 µg/mL
IC50 (Candida albicans): 0.32 µg/mL
MIC80 (Candida albicans): 0.39 µg/mL
IC50 (Plasmodium falciparum): 0.46 µg/mL
IC50 (Staphylococcus aureus [3]): 20 µg/mL
IC50 (Cryptococcus neoformans): 0.4 µg/mL
MIC80 (Cryptococcus neoformans): 0.78 µg/mL
Ratio IC50 [4]: 2.92
Activity [6]: Non-Toxic
IC50 [7]: 35 µg/mL
IC50 [8]: < 1.1 µg/mL
IC50 [9]: 7 µg/mL
IC50 (Staphylococcus aureus [10]): 20 µg/mL

[Br-].c1ccc2c(c1)-c1nccc3cc[n+](Cc4ccc5ccccc5c4)c-2c13
IC50 (DNA topoisomerase 1): 70.5 µM
IC50 [1]: < 1.1 µg/mL
IC50 (Pseudomonas aeruginosa): 30 µg/mL
IC50 [2]: > 10 µg/mL
IC50 (Candida albicans): 0.67 µg/mL
MIC80 (Candida albicans): 0.78 µg/mL
IC50 (Plasmodium falciparum): 0.0195 µg/mL
IC50 (Staphylococcus aureus [3]): 22 µg/mL
IC50 (Cryptococcus neoformans): 0.3 µg/mL
MIC80 (Cryptococcus neoformans): 0.39 µg/mL
Ratio IC50 [4]: 0.7
MIC80 [5]: 50 µg/mL
Activity [6]: Non-Toxic
IC50 [7]: 21 µg/mL
IC50 [8]: < 1.1 µg/mL
IC50 [9]: 6 µg/mL
IC50 (Staphylococcus aureus [10]): 20 µg/mL

CC[n+]1ccc2c3c(nc4ccccc42)-c2ccccc2-c31.[I-]
IC50 (DNA topoisomerase 1): 1.71 µM
IC50 (Pseudomonas aeruginosa): 50 µg/mL
IC50 [2]: > 10 µg/mL
IC50 (Candida albicans): 16.7 µg/mL
MIC80 (Candida albicans): 25 µg/mL
IC50 (Plasmodium falciparum): 0.033 µg/mL
IC50 (Cryptococcus neoformans): 6 µg/mL
MIC80 (Cryptococcus neoformans): 12.5 µg/mL
Ratio IC50 [4]: 1
Activity [6]: Non-Toxic
IC50 [7]: 0.7 µg/mL
IC50 [8]: 1.3 µg/mL
IC50 [9]: 6.8 µg/mL

CC[n+]1ccc2ccnc3c2c1-c1ccccc1-3.[I-]
IC50 (DNA topoisomerase 1): 41.6 µM
IC50 (Candida albicans): 35 µg/mL
MIC80 (Candida albicans): 50 µg/mL
IC50 (Plasmodium falciparum): 0.0475 µg/mL
IC50 (Cryptococcus neoformans): 13.3 µg/mL
MIC80 (Cryptococcus neoformans): 25 µg/mL
Ratio IC50 [4]: 0.67
Activity [6]: Non-Toxic
IC50 [7]: 10 µg/mL
IC50 (Staphylococcus aureus [10]): 40 µg/mL

COc1cccc2c1C(=O)c1c(O)c3c(c(O)c1C2=O)C[C@@](O)(C(=O)CO)C[C@@H]3O[C@H]1C[C@H](N)[C@H](O)[C@H](C)O1 [DOXORUBICIN]
IC50 [1]: 1.11 µg/mL (≈ 2.04 µM)
IC50 [2]: 1.35 µg/mL (≈ 2.48 µM)
IC50 [8]: 1.3 µg/mL (≈ 2.39 µM)
IC50 at 48 h [11]: > 10 µg/mL
IC50 [9]: 1.59 µg/mL (≈ 2.93 µM)
